{"source": "ChEMBL document CHEMBL4311948", "about": "“Exploring the Natural Piericidins as Anti-Renal Cell Carcinoma Agents Targeting Peroxiredoxin 1” (J Med Chem, 2019)", "key": {"ACHN [1]": {"system": "ACHN", "experiment": "Down regulation of SOD2 mRNA expression in human ACHN cells at 25 to 50 nM measured after 24 hrs by qRT-PCR analysis", "assay_type": "functional, cell-based"}, "ACHN [2]": {"system": "ACHN", "experiment": "Down regulation of ETS1 mRNA expression in human ACHN cells at 25 to 50 nM measured after 24 hrs by qRT-PCR analysis", "assay_type": "functional, cell-based"}, "[3]": {"experiment": "Toxicity in Balb/c nu/nu mouse xenografted with human ACHN cells assessed as effect on survival at 0.8 mg/kg, ip administered once daily for 21 days", "assay_type": "organism-based", "settings": "in vivo, 504 h", "in_short": "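Male athymic Balb/c nu/nu mice, four weeks old, acclimatised 1 week. 10^7 ACHN cells in 0.2 mL PBS injected into the right flank. At about 150 mm3, mice randomised into PBS control or 0.8 mg/kg groups, dosed ip daily for three weeks. Tumours measured by caliper (volume = 0.5 × L × W²) with body weight recorded. Endpoint tumour weight, sections stained by H&E and TUNEL. Tissue lysed for immunoblot.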"}, "ACHN [4]": {"system": "ACHN", "experiment": "Induction of apoptosis in human ACHN cells assessed as viable cells at 50 nM measured after 24 hrs by Annexin V-FITC/propidium iodide staining based flow cytometry (reference value: 100%)", "assay_type": "functional", "settings": "read-out: Activity"}, "ACHN [5]": {"system": "ACHN", "experiment": "Down regulation of HIF1A mRNA expression in human ACHN cells at 25 to 50 nM measured after 24 hrs by qRT-PCR analysis", "assay_type": "functional, cell-based"}, "ACHN [6]": {"system": "ACHN", "experiment": "Up regulation of PRDX1 mRNA expression in human ACHN cells at 25 to 50 nM measured after 24 hrs by qRT-PCR analysis", "assay_type": "functional, cell-based"}, "ACHN [7]": {"system": "ACHN", "experiment": "Induction of apoptosis in human ACHN cells assessed as early apoptotic cells at 50 nM measured after 48 hrs by Annexin V-FITC/propidium iodide staining based flow cytometry (reference value: 0%)", "assay_type": "functional"}, "ACHN [8]": {"system": "ACHN", "experiment": "Down regulation of EGFR mRNA expression in human ACHN cells at 25 to 50 nM measured after 24 hrs by qRT-PCR analysis", "assay_type": "functional, cell-based"}, "ACHN [9]": {"system": "ACHN", "experiment": "Cytotoxicity against human ACHN cells assessed as reduction in cell viability measured after 72 hrs by CCK8 assay", "assay_type": "functional, cell-based", "in_short": "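Cells were grown in 10% FBS medium: MEM for ACHN, RPMI1640 for OS-RC-2 and 786-O, DMEM for HK-2. They were seeded at 400–800 cells/well in 384-well plates and treated with a range of compound concentrations or solvent control, with sorafenib as positive control. After 72 h, CCK-8 absorbance was read at 450 nm in triplicate, and IC50 was taken from dose-response curves.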"}, "ACHN [10]": {"system": "ACHN", "experiment": "Induction of apoptosis in human ACHN cells assessed as necrotic cells at 50 nM measured after 48 hrs by Annexin V-FITC/propidium iodide staining based flow cytometry (reference value: 0%)", "assay_type": "functional"}, "Mus musculus": {"system": "Mus musculus", "experiment": "Up regulation of PRDX1 mRNA expression in human ACHN cells xenografted Balb/c nu/nu mouse at 0.8 mg/kg, ip administered once daily for 21 days measured post-last dose by qRT-PCR analysis", "assay_type": "functional, organism-based"}, "ACHN [11]": {"system": "ACHN", "experiment": "Induction of apoptosis in human ACHN cells assessed as late apoptotic cells at 50 nM measured after 24 hrs by Annexin V-FITC/propidium iodide staining based flow cytometry (reference value: 0%)", "assay_type": "functional"}, "ACHN [12]": {"system": "ACHN", "experiment": "Induction of apoptosis in human ACHN cells assessed as necrotic cells at 50 nM measured after 24 hrs by Annexin V-FITC/propidium iodide staining based flow cytometry (reference value: 0%)", "assay_type": "functional"}, "Peroxiredoxin-1": {"molecular_target": "T1, Peroxiredoxin-1 (Homo sapiens, UniProt Q06830)", "T1 sequence (Q06830 whole entry)": "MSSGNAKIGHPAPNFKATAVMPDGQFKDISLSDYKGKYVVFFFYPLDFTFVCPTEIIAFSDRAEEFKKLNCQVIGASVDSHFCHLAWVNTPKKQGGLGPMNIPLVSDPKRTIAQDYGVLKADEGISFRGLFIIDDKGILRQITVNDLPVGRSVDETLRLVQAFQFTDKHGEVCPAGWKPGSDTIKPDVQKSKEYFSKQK", "experiment": "Binding affinity to full-length human PRDX1 by surface plasmon resonance analysis", "in_short": "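Full-length human PRDX1 immobilised on a CM5 chip (Biacore T100). Analyte concentration series diluted in 10 mM Hepes pH 7.4, injected over the protein surface and a protein-free reference surface in a single step.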"}}, "note": "Active and inactive are the calls of the source. The rule behind the calls is not given here."}
{"smiles": "C/C=C(\\C)[C@H](O)[C@H](C)/C=C(C)/C=C/C/C(C)=C/Cc1nc(OC)c(OC)c(O)c1C", "note": "[PIERICIDIN A]", "values": [{"measurement": "Activity", "setting": "ACHN [1]", "result": "Active"}, {"measurement": "Activity", "setting": "ACHN [2]", "result": "Active"}, {"measurement": "Activity", "setting": "[3]", "result": "Non-Toxic"}, {"measurement": "viability at 0.05 µM", "setting": "ACHN [4]", "result": 81.9, "unit": "%"}, {"measurement": "Activity", "setting": "ACHN [5]", "result": "Active"}, {"measurement": "Activity", "setting": "ACHN [6]", "result": "Active"}, {"measurement": "Activity", "setting": "ACHN [7]", "result": 1.1, "unit": "%"}, {"measurement": "Activity", "setting": "ACHN [8]", "result": "Active"}, {"measurement": "IC50", "setting": "ACHN [9]", "result": 400, "unit": "nM"}, {"measurement": "Activity", "setting": "ACHN [10]", "result": 75.6, "unit": "%"}, {"measurement": "Activity", "setting": "Mus musculus", "result": "Active"}, {"measurement": "Activity", "setting": "ACHN [11]", "result": 1.3, "unit": "%"}, {"measurement": "Activity", "setting": "ACHN [12]", "result": 15.9, "unit": "%"}, {"measurement": "Kd", "setting": "Peroxiredoxin-1", "result": 2610, "unit": "nM"}]}
